B1: Osa-1-4 twister ribozyme (parent)
chain: CCGCCUAACACUGCCAAUGCCGGUCCCAAGCCCGGAUAAAAGUGGAGGGGGCGG

Variants of: B1
Assay: self-cleavage, relative activity (ratio to wild type); higher = more cleavage; co-transcriptional
How it was run: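 A DNA template for a 54-nucleotide Oryza sativa twister ribozyme was synthesised with 97 % wild-type base and 1 % of each other base at the 48 positions downstream of the cleavage site. It was transcribed in vitro for 2 h at 37 °C, allowing co-transcriptional self-cleavage, then reverse-transcribed with a template-switching oligonucleotide, PCR-amplified and deep-sequenced. Cleavage status was scored from reads with or without upstream sequence. Relative activity is fraction cleaved normalised to wild type.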

| Variant | self-cleavage |
| --- | --- |
| A17U G53C | 0.12 |
| A17U C14G | 0.25 |
| A17U C14A | 0.18 |
| A17U C14U | 0.79 |
| G19U U37A | 0.15 |
| G19U U37C | 0.84 |
| G19U U37G | 0.53 |
| A17U C26G | 0.09 |
| A17U C26A | 0.06 |
| A17U C26U | 1 |
| G19C U18C | 0.39 |
| G19C U18A | 0.66 |
| G19C U18G | 0.91 |
| G19A G34A | 0.61 |
| G19A G34U | 0.39 |
| G19A G34C | 0.25 |
| A17U C15A | 0.62 |
| A17U C15U | 0.64 |
| A17U C15G | 0.54 |
| G19A G51A | 0.33 |
| G19A G51U | 0.17 |
| G19A G51C | 0.08 |
| G19A G50U | 0.56 |
| G19A G50C | 0.27 |

| Variant | self-cleavage |
| --- | --- |
| G19A G50A | 0.92 |
| G19A | 0.99 |
| G19C | 0.27 |
| G19U | 0.57 |
| G19A U18A | 0.84 |
| G19A U18G | 1.01 |
| G19A U18C | 0.93 |
| A17U G54C | 1 |
| A17U G54U | 0.99 |
| A17U G54A | 0.99 |
| C20A C9U | 0.53 |
| C20A C9G | 0.68 |
| C20A C9A | 0.29 |
| A17U G45A | 0.54 |
| A17U G45U | 0.18 |
| A17U G45C | 0.06 |
| A17U C31U | 0.94 |
| A17U C31A | 0.05 |
| A17U C31G | 0.12 |
| G19A U24G | 0.09 |
| G19A U24C | 0.08 |
| G19A U24A | 0.08 |
| U18C U37G | 0.95 |
| U18C U37A | 0.69 |

| Variant | self-cleavage |
| --- | --- |
| U18C U37C | 0.97 |
| G19C G53U | 0.05 |
| G19C G53A | 0.06 |
| G19C G53C | 0.04 |
| G19U G47C | 0.04 |
| G19U G47A | 0.04 |
| G19U G47U | 0.04 |
| G19U U24C | 0.07 |
| G19U U24A | 0.05 |
| G19U U24G | 0.07 |
| G19A G48U | 0.06 |
| G19A G48C | 0.06 |
| G19A G48A | 0.06 |
| A17U A40U | 0.63 |
| G19U G23C | 0.04 |
| G19U G23A | 0.07 |
| G19U G23U | 0.04 |
| G19A G30A | 0.05 |
| G19A G30U | 0.06 |
| G19A G30C | 0.07 |
| G19A G42U | 0.06 |
| G19A G42A | 0.1 |
| G19A G42C | 0.09 |
| G19C G23C | 0.02 |

| Variant | self-cleavage |
| --- | --- |
| G19C G23A | 0.04 |
| G19C G23U | 0.04 |
| A17U C21U | 1.05 |
| A17U C21A | 0.83 |
| A17U C21G | 0.09 |
| G19U G42U | 0.04 |
| G19U G42C | 0.06 |
| G19U G42A | 0.06 |
| G19C G51C | 0.03 |
| G19C G51U | 0.04 |
| G19C G51A | 0.08 |
| U18G U43A | 0.76 |
| U18G U43G | 0.77 |
| U18G U43C | 0.67 |
| A17U G49A | 0.25 |
| A17U G49C | 0.08 |
| A17U G49U | 0.22 |
| G19A G53U | 0.13 |
| G19A G53C | 0.09 |
| G19A G53A | 0.18 |
| G19C U12C | 0.04 |
| G19C U12G | 0.06 |
| G19C U12A | 0.04 |
| G19C G45U | 0.03 |

| Variant | self-cleavage |
| --- | --- |
| G19C G45A | 0.03 |
| G19C G45C | 0.03 |
| U18A U37A | 0.63 |
| U18A U37G | 0.93 |
| U18A U37C | 0.98 |
| G19C G35U | 0.42 |
| G19C G35A | 0.45 |
| G19C G35C | 0.29 |
| G19A G45A | 0.07 |
| G19A G45U | 0.06 |
| G19A G45C | 0.06 |
| G19A U43G | 0.12 |
| G19A U43C | 0.12 |
| G19A U43A | 0.23 |
| G19A U12C | 0.09 |
| G19A U12A | 0.12 |
| G19A U12G | 0.13 |
| G19U U12C | 0.05 |
| G19U U12A | 0.07 |
| G19U U12G | 0.09 |
| A17U C11U | 0.86 |
| A17U C11A | 0.7 |
| A17U C11G | 0.48 |
| G19A G54C | 0.24 |

| Variant | self-cleavage |
| --- | --- |
| G19A G54U | 0.65 |
| G19A G54A | 0.31 |
| G19C G42A | 0.05 |
| G19C G42C | 0.04 |
| G19C G42U | 0.02 |
| U18C U43C | 0.35 |
| U18C U43A | 0.65 |
| U18C U43G | 0.3 |
| G19A G23C | 0.06 |
| G19A G23U | 0.05 |
| G19A G23A | 0.12 |
| G19U G22U | 0.12 |
| G19U G22C | 0.05 |
| G19U G22A | 0.32 |
| G19C G54A | 0.11 |
| G19C G54C | 0.06 |
| G19C G54U | 0.4 |
| A17U G51A | 0.67 |
| A17U G51U | 0.38 |
| A17U G51C | 0.19 |
| G19A G49U | 0.08 |
| G19A G49A | 0.08 |
| G19A G49C | 0.09 |
| A17U C52A | 1.02 |

| Variant | self-cleavage |
| --- | --- |
| A17U C52G | 0.98 |
| A17U C52U | 1.01 |
| A17U U43C | 0.8 |
| A17U U43G | 0.57 |
| A17U U43A | 0.91 |
| G19U G45U | 0.04 |
| G19U G45A | 0.03 |
| G19U G45C | 0.04 |
| A17U G42C | 0.29 |
| A17U G42A | 0.17 |
| A17U G42U | 0.56 |
| G19U G44U | 0.19 |
| G19U G44C | 0.34 |
| G19U G44A | 0.1 |
| G19U G53U | 0.09 |
| G19U G53C | 0.06 |
| G19U G53A | 0.1 |
| G19A G47C | 0.08 |
| G19A G47A | 0.08 |
| G19A G47U | 0.07 |
| G19U G50C | 0.1 |
| G19U G50A | 0.59 |
| G19U G50U | 0.21 |
